In ChEMBL document CHEMBL4049388, “Facile and efficient access to Androsten-17-(1',3',4')-pyrazoles and Androst-17β-(1',3',4')-pyrazoles via Vilsmeier reagents, and their antiproliferative activity evaluation in vitro” (Eur J Med Chem, 2017):
The source made the active and inactive calls. No cut-off for these calls is given here.

Experiments:
HeLa [1] = experiment: Induction of apoptosis in human HeLa cells assessed as gated cells at late apoptotic stage at 5 uM after 24 hrs by Annexin-V-FITC/propidium iodide staining based flow cytometry (reference value: 0.03%); assay type: functional
In short: (§1)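 Hela cells seeded at 10^6 per well and stabilized 24 h at 37 °C, 5% CO2. Then treated 24 h at 2.5, 5.0 or 7.5 μM, DMSO negative control. Cells washed in cold PBS, resuspended at 1×10^6 cells/mL in cold binding buffer, stained with annexin V-FITC then PI for 15 min in dark, analysed by flow cytometry.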

HeLa [2] = experiment: Induction of apoptosis in human HeLa cells assessed as total cells at necrotic stage at 7.5 uM after 24 hrs by Annexin-V-FITC/propidium iodide staining based flow cytometry (reference value: 0.05%); assay type: functional; in short: as §1
HeLa [3] = experiment: Induction of apoptosis in human HeLa cells assessed as total cells at viable stage at 7.5 uM after 24 hrs by Annexin-V-FITC/propidium iodide staining based flow cytometry (reference value: 96.16%); assay type: functional; in short: as §1
HeLa [4] = experiment: Cell cycle arrest in human HeLa cells assessed as accumulation at S phase at 5 uM after 24 hrs by propidium iodide staining based flow cytometry (reference value: 18.92%); assay type: functional
MCF7 [5] = experiment: Cytotoxicity against human MCF7 cells after 72 hrs by SRB assay; assay type: functional, cell-based; details: MCF7, 72 h
In short: (§2)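 SRB assay on 293T, A549, Hela and MCF-7 cells, with cisplatin as reference control. IC50 calculated for each compound from triplicate assays.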

HeLa [6] = experiment: Induction of apoptosis in human HeLa cells assessed as total cells at late apoptotic stage at 5 uM after 24 hrs by Annexin-V-FITC/propidium iodide staining based flow cytometry (reference value: 0.03%); assay type: functional; in short: as §1
HeLa [7] = experiment: Induction of apoptosis in human HeLa cells assessed as gated cells at early apoptotic stage at 7.5 uM after 24 hrs by Annexin-V-FITC/propidium iodide staining based flow cytometry (reference value: 0.04%); assay type: functional; in short: as §1
HeLa [8] = experiment: Induction of apoptosis in human HeLa cells assessed as total cells at early apoptotic stage at 2.5 uM after 24 hrs by Annexin-V-FITC/propidium iodide staining based flow cytometry (reference value: 0.04%); assay type: functional; in short: as §1
HeLa [9] = experiment: Induction of apoptosis in human HeLa cells assessed as irregular nucleus at 7.5 uM after 48 hrs by Hoechst 33342 staining based fluorescence microscopic method; assay type: functional, cell-based
In short: (§3)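 Hela cells seeded at 10^6 per well on cover slips and incubated 16 h. Then exposed 48 h at 2.5, 5.0 or 7.5 μM, DMSO negative control. Cells fixed in 4% paraformaldehyde for 15 min, washed in PBS, stained with Hoechst 33342 for 10 min. Nuclear morphology viewed by fluorescence microscopy, ex 350 nm / em 460 nm.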

[10] = Cytotoxicity against human 293T cells assessed as growth inhibition at 10 uM after 72 hrs by SRB assay relative to control; assay type: cell-based; details: HEK-293T cells, read-out: GI
In short: (§4)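 SRB single-dose screen at 10 μM on 293T, A549, Hela and MCF-7 cells. Results reported as percent inhibitory ratio (mean ± SD).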

HeLa [11] = experiment: Cell cycle arrest in human HeLa cells assessed as accumulation at G2 phase at 5 uM after 24 hrs by propidium iodide staining based flow cytometry (reference value: 24.36%); assay type: functional
HeLa [12] = experiment: Induction of apoptosis in human HeLa cells assessed as total cells at necrotic stage at 5 uM after 24 hrs by Annexin-V-FITC/propidium iodide staining based flow cytometry (reference value: 0.05%); assay type: functional; in short: as §1
HeLa [13] = experiment: Induction of apoptosis in human HeLa cells assessed as nuclear condensation at 7.5 uM after 48 hrs by Hoechst 33342 staining based fluorescence microscopic method; assay type: functional, cell-based; in short: as §3
HeLa [14] = experiment: Induction of apoptosis in human HeLa cells after 24 hrs by Annexin-V-FITC/propidium iodide staining based flow cytometry; assay type: functional, cell-based; in short: as §1
HeLa [15] = experiment: Induction of apoptosis in human HeLa cells assessed as total cells at early apoptotic stage at 5 uM after 24 hrs by Annexin-V-FITC/propidium iodide staining based flow cytometry (reference value: 0.04%); assay type: functional; in short: as §1
HeLa [16] = experiment: Induction of apoptosis in human HeLa cells assessed as gated cells at viable stage at 2.5 uM after 24 hrs by Annexin-V-FITC/propidium iodide staining based flow cytometry (reference value: 99.88%); assay type: functional; in short: as §1
HeLa [17] = experiment: Cell cycle arrest in human HeLa cells assessed as accumulation at S phase after 24 hrs by propidium iodide staining based flow cytometry; assay type: functional
A549 [18] = experiment: Cytotoxicity against human A549 cells after 72 hrs by SRB assay; assay type: functional, cell-based; details: A549, 72 h; in short: as §2
HeLa [19] = experiment: Cell cycle arrest in human HeLa cells assessed as accumulation at G1 phase at 7.5 uM after 24 hrs by propidium iodide staining based flow cytometry (reference value: 56.72%); assay type: functional
HeLa [20] = experiment: Induction of apoptosis in human HeLa cells assessed as total cells at necrotic stage at 2.5 uM after 24 hrs by Annexin-V-FITC/propidium iodide staining based flow cytometry (reference value: 0.05%); assay type: functional; in short: as §1
HeLa [21] = experiment: Induction of apoptosis in human HeLa cells assessed as apoptotic body formation at 7.5 uM after 48 hrs by Hoechst 33342 staining based fluorescence microscopic method; assay type: functional, cell-based; in short: as §3
HeLa [22] = experiment: Induction of apoptosis in human HeLa cells assessed as gated cells at viable stage at 5 uM after 24 hrs by Annexin-V-FITC/propidium iodide staining based flow cytometry (reference value: 99.88%); assay type: functional; in short: as §1
A549 [23] = experiment: Cytotoxicity against human A549 cells assessed as growth inhibition at 10 uM after 72 hrs by SRB assay relative to control; assay type: functional; details: A549, 72 h, read-out: GI; in short: as §4
HeLa [24] = experiment: Induction of apoptosis in human HeLa cells assessed as total cells at late apoptotic stage at 2.5 uM after 24 hrs by Annexin-V-FITC/propidium iodide staining based flow cytometry (reference value: 0.03%); assay type: functional; in short: as §1
HeLa [25] = experiment: Induction of apoptosis in human HeLa cells assessed as gated cells at early apoptotic stage at 2.5 uM after 24 hrs by Annexin-V-FITC/propidium iodide staining based flow cytometry (reference value: 0.04%); assay type: functional; in short: as §1
HeLa [26] = experiment: Induction of apoptosis in human HeLa cells assessed as total cells at viable stage at 2.5 uM after 24 hrs by Annexin-V-FITC/propidium iodide staining based flow cytometry (reference value: 96.16%); assay type: functional; in short: as §1
HeLa [27] = experiment: Induction of apoptosis in human HeLa cells assessed as total cells at late apoptotic stage at 7.5 uM after 24 hrs by Annexin-V-FITC/propidium iodide staining based flow cytometry (reference value: 0.03%); assay type: functional; in short: as §1
HeLa [28] = experiment: Induction of apoptosis in human HeLa cells assessed as total cells at early apoptotic stage at 7.5 uM after 24 hrs by Annexin-V-FITC/propidium iodide staining based flow cytometry (reference value: 0.04%); assay type: functional; in short: as §1
MCF7 [29] = experiment: Cytotoxicity against human MCF7 cells assessed as growth inhibition at 10 uM after 72 hrs by SRB assay relative to control; assay type: functional; details: MCF7, 72 h, read-out: GI; in short: as §4
HeLa [30] = experiment: Cell cycle arrest in human HeLa cells assessed as accumulation at G2 phase at 2.5 uM after 24 hrs by propidium iodide staining based flow cytometry (reference value: 24.36%); assay type: functional
HeLa [31] = experiment: Cytotoxicity against human HeLa cells assessed as growth inhibition at 10 uM after 72 hrs by SRB assay relative to control; assay type: functional; details: read-out: GI; in short: as §4

Structure (SMILES): CCNCc1cn(-c2ccccc2)nc1C1=CC[C@H]2[C@@H]3CC=C4C[C@@H](O)CC[C@]4(C)[C@H]3CC[C@]12C
- Activity (HeLa [1]): 0.36%
- Activity (HeLa [2]): 2.79%
- Activity (HeLa [3]): 78.35%
- Activity (HeLa [4]): 24.34%
- IC50 (MCF7 [5]): 2.53 µM
- Activity (HeLa [6]): 0.31%
- Activity (HeLa [7]): 8.37%
- Activity (HeLa [8]): 0.58%
- Activity (HeLa [9]): Active
- inhibition at 72 h, 10 µM [10]: 94.2%
- Activity (HeLa [11]): 22.53%
- Activity (HeLa [12]): 3.26%
- Activity (HeLa [13]): Active
- Activity (HeLa [14]): Dose-dependent effect
- Activity (HeLa [15]): 2.08%
- Activity (HeLa [16]): 97.93%
- Activity (HeLa [17]): Dose-dependent effect
- IC50 (A549 [18]): 7.39 µM
- Activity (HeLa [19]): 49.92%
- Activity (HeLa [20]): 1.28%
- Activity (HeLa [21]): Active
- Activity (HeLa [22]): 93.44%
- inhibition of growth at 10 µM (A549 [23]): 91.3%
- Activity (HeLa [24]): 0.16%
- Activity (HeLa [25]): 0.59%
- Activity (HeLa [26]): 95.73%
- Activity (HeLa [27]): 0.9%
- Activity (HeLa [28]): 7.5%
- inhibition of growth at 10 µM (MCF7 [29]): 89.3%
- Activity (HeLa [30]): 25.6%
- inhibition of growth at 10 µM (HeLa [31]): 92.8%
